Assay results published in ChEMBL document CHEMBL4043205, “Picomolar inhibition of β-galactosidase (bovine liver) attributed to loop closure” (Bioorg Med Chem, 2017).
The source made the active and inactive calls. No cut-off for these calls is given here.

Columns and labels:
Aspergillus oryzae [1] = test: Inhibition of Aspergillus oryzae beta-galactosidase using 2-chloro-4-nitrophenyl b-dgalactopyranoside substrate by Lineweaver-Burk plot
[2] = Inhibition of Aspergillus oryzae beta-galactosidase using 2-chloro-4-nitrophenyl b-dgalactopyranoside substrate relative to control
Aspergillus oryzae [3] = test: Inhibition of Aspergillus oryzae beta-galactosidase using 2-chloro-4-nitrophenyl b-dgalactopyranoside substrate by Eddie-Hofstee plot
Beta-galactosidase [4] = target: T1, Beta-galactosidase (Bos taurus, UniProt Q58D55); test: Inhibition of bovine liver beta-galactosidase pre-incubated for 30 mins with 4-nitrophenyl-beta-D-galactopyranoside substrate before enzyme addition measured over 45 mins at 27 secs intervals by UV/Vis based spectroscopy
T1 sequence (Q58D55 whole entry): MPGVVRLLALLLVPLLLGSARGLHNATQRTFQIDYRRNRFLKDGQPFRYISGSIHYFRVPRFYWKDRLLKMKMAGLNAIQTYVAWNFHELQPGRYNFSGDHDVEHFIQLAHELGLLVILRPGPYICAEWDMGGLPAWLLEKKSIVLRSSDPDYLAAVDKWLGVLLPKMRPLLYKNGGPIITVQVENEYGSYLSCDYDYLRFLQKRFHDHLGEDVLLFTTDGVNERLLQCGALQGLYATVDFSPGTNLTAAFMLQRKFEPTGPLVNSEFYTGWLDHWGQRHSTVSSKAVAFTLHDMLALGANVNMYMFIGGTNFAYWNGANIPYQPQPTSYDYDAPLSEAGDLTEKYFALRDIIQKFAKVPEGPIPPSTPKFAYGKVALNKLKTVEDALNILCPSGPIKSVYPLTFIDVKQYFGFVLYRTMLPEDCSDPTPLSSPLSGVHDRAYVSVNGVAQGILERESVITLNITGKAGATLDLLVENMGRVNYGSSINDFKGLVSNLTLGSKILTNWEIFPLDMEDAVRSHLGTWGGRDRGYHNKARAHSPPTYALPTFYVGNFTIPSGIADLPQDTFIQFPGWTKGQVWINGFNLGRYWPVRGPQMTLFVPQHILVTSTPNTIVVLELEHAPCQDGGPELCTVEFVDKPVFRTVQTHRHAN
Procedure, shortened: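 Bovine liver enzyme (stock aliquot thawed, diluted in 5 mM HEPES, kept on ice). Varied 4-nitrophenyl-β-D-galactopyranoside with fixed inhibitor, pH 7.50 HEPES, equilibrated 30 °C 30 min before enzyme; 405 nm read for 45 min. Initial rates via ε 13,300 M−1 cm−1, fitted Michaelis-Menten at ≥2 inhibitor levels; competitive Ki from K′m = Km(1+[I]/Ki); duplicates, Lineweaver-Burk check.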

[5] = Inhibition of Aspergillus oryzae beta-galactosidase using 2-chloro-4-nitrophenyl b-dgalactopyranoside substrate
[6] = target: T2, Beta-galactosidase (Bos taurus) (UniProt Q58D55); test: Competitive inhibition of bovine liver beta-galactosidase using 4-nitrophenyl-beta-D-galactopyranoside substrate measured over 240 mins at 10 mins intervals by UV/Vis spectroscopy based Eddie-Hofstee plot
T2 sequence (whole entry): T1 sequence (Q58D55 whole entry)

[7] = target: T2, Beta-galactosidase (Bos taurus); test: Binding affinity to bovine liver beta-galactosidase assessed as induction of changes in enzyme molar ellipticity by CD spectroscopy
Procedure, shortened: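 The bovine liver enzyme stock was diluted in 5 mM HEPES and kept on ice. It was mixed 1:1 by volume with aqueous inhibitor stock and equilibrated. Ellipticity was recorded from 190–275 nm at 0.5 nm resolution in a 10 mm path cell, averaging 5 scans. Spectra were background-corrected for unbound inhibitor and buffer.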

Aspergillus oryzae [8] = test: Binding affinity to Aspergillus oryzae beta-galactosidase assessed as induction of changes in enzyme molar ellipticity by CD spectroscopy
[9] = target: T2, Beta-galactosidase (Bos taurus); test: Competitive inhibition of bovine liver beta-galactosidase using 4-nitrophenyl-beta-D-galactopyranoside substrate measured over 240 mins at 10 mins intervals by UV/Vis spectroscopy based Lineweaver-Burk plot
Beta-galactosidase [10] = target: T1, Beta-galactosidase; test: Inhibition of bovine liver beta-galactosidase using 4-nitrophenyl-beta-D-galactopyranoside substrate measured over 240 mins at 10 mins intervals by UV/Vis spectroscopy
Procedure, shortened: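 Bovine liver enzyme in 5 mM HEPES pH 7.50; 4-nitrophenyl-β-D-galactopyranoside mixed with 11 inhibitor dilutions (stocks 0.005–200 μM), equilibrated 30 °C 30 min, then enzyme added. Absorbance at 405 nm followed 240 min; final reads converted to percent inhibition against buffer control, plotted versus log inhibitor concentration; duplicates.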

SMILES	inhibition activity (Aspergillus oryzae [1])	IC50 [2] [nM]	inhibition activity (qualitative) (Aspergillus oryzae [3])	Ki (Beta-galactosidase [4]) [nM]	Ki [5] [nM]	competitive inhibition (qualitative call) [6]	Activity [7]	Activity (Aspergillus oryzae [8])	Inhibition mode (qualitative, Lineweaver-Burk) [9]	IC50 (Beta-galactosidase [10]) [nM]
N=C1N[C@H](CO)[C@H](O)[C@H](O)[C@H]1O	Active	830	Active	2000	150	Active	inactive	inactive	Active	> 50000
CO[C@H]1C(NCc2ccc(C)cc2)=N[C@H](CO)[C@H](O)[C@@H]1O	Active	41400	Active	1500	3400	Active	inactive	inactive	Active	10800
OC[C@H]1N/C(=N\Cc2ccccc2)[C@H](O)[C@@H](O)[C@H]1O	Active	49	Active	0.05	21.1	Active	inactive	inactive	Active	18.9
